Assay results as given in ChEMBL document CHEMBL1649443, “Novel S-adenosylmethionine decarboxylase inhibitors for the treatment of human African trypanosomiasis” (Antimicrob Agents Chemother, 2009).
Calls of active or inactive are those of the source.

Legend:
[1] = system: Trypanosoma brucei brucei; assay: Antiparasitic activity against Trypanosoma brucei brucei LAB 110 EATRO infected in mouse assessed as mean survival days at 2 mg/kg, ip qd for 4 days administered on 1st day of infection and measured through day 40 post infection; assay type: functional; details: route intraperitoneal
Method in brief: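 Mice in groups of five, infected i.p. on day 0 with 2.5 × 10^5 T. b. brucei LAB 110 EATRO parasites; i.p. dosing began day 1. Parasitemia checked twice weekly by microscopy of at least 20 fields of wet blood smears through day 40, with animals considered cured only when clear through day 40.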

[2] = system: Trypanosoma brucei brucei; assay: Antiparasitic activity against Trypanosoma brucei brucei LAB 110 EATRO infected in mouse assessed as parasitemia cure incidence at 2 mg/kg, ip qd for 4 days administered on 1st day of infection and measured through day 40 post infection; assay type: functional, organism-based; parameters: dose 2 mg/kg
[3] = Metabolic stability in human liver microsomes assessed as intrinsic clearance up to 45 mins by LC/MS/MS analysis; assay type: ADME, Microsome
[4] = Metabolic stability in human hepatocytes assessed as intrinsic clearance up to 45 mins by LC/MS/MS analysis; assay type: ADME, cell-based, Liver, Hepatocyte
[5] = Metabolic stability in rat hepatocytes assessed as intrinsic clearance up to 45 mins by LC/MS/MS analysis; assay type: ADME, cell-based, Liver, Hepatocyte
[6] = Metabolic stability in rat liver microsomes assessed as intrinsic clearance up to 45 mins by LC/MS/MS analysis; assay type: ADME, Microsome
[7] = Protein binding in mouse plasma at pH 7.4 after 4 hrs; assay type: ADME, cell-free; details: read-out: PPB (converted)
CYP2C19 = CYP2C19 (Homo sapiens, UniProt P33261); assay: (§1) Inhibition of human cytochrome P450 2C19; details: human
CYP2C19, sequence (P33261 whole entry): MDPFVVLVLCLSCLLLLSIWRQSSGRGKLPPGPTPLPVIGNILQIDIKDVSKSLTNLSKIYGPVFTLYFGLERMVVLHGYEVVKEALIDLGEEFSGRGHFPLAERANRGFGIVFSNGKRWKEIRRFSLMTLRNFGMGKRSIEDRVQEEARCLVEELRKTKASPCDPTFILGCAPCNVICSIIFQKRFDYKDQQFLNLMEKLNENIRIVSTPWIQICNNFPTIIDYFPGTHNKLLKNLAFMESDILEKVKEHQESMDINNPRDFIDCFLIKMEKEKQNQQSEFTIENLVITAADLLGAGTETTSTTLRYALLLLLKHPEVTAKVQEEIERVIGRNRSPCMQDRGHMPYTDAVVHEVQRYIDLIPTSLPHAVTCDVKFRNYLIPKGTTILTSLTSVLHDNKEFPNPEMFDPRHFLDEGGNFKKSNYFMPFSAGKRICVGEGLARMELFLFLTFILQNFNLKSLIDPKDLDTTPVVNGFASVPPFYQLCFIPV

CYP3A4 = CYP3A4 (Homo sapiens, UniProt P08684); assay: (§2) Inhibition of human cytochrome P450 3A4; details: human
CYP3A4, sequence (P08684 whole entry): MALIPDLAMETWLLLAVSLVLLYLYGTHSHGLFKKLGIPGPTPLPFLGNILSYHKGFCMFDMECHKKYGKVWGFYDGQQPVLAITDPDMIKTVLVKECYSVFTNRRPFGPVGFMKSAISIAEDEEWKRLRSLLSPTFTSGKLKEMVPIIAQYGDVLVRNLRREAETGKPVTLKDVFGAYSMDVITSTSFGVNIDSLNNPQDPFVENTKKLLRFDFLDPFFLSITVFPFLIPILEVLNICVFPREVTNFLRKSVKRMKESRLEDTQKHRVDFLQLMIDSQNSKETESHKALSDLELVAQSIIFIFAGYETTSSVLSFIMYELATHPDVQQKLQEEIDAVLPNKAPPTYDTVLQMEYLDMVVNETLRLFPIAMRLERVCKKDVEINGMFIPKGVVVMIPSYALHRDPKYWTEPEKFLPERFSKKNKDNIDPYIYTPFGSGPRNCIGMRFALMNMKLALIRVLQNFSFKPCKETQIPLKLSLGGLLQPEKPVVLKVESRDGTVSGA

[8] = Protein binding in human plasma at pH 7.4 after 4 hrs; assay type: ADME, cell-free; details: read-out: PPB (converted)
CYP2C9 = CYP2C9 (Homo sapiens, UniProt P11712); assay: (§3) Inhibition of human cytochrome P450 2C9; details: human
CYP2C9, sequence (P11712 whole entry): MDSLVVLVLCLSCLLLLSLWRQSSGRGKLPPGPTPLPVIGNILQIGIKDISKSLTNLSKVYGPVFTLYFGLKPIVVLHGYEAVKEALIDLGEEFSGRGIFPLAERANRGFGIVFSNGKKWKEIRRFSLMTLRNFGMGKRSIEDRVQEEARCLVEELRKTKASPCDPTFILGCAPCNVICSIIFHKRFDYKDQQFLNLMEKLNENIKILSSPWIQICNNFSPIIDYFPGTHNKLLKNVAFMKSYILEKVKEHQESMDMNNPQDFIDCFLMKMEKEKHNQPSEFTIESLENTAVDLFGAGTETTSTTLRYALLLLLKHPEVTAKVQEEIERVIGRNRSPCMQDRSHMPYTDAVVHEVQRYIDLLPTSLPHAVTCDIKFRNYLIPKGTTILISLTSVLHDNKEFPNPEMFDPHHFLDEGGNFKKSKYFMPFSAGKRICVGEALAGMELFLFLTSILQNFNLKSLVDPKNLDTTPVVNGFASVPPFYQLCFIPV

[9] = system: Trypanosoma brucei rhodesiense; assay: Antiparasitic activity against Trypanosoma brucei rhodesiense STIB 900 clone after 72 hrs by Alamar blue assay; assay type: functional, organism-based; details: STIB 900, 72 h
CYP2D6 = CYP2D6 (Homo sapiens, UniProt P10635); assay: (§4) Inhibition of human cytochrome P450 2D6; details: human
CYP2D6, sequence (P10635 whole entry): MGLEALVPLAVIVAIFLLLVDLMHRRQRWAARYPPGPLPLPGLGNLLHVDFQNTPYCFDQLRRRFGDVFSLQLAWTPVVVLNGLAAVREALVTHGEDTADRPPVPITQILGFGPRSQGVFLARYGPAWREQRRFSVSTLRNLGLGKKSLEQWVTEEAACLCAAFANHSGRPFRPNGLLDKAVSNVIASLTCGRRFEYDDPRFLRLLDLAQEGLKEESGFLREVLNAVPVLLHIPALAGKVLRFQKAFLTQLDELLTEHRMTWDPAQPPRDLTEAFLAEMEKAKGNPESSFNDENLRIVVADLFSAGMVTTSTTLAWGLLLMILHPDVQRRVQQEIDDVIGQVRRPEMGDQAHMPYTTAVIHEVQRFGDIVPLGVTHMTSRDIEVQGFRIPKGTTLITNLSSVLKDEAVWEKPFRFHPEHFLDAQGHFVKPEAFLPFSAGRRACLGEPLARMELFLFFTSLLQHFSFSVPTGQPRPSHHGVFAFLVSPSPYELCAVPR

CYP1A2 = target: T1, CYP1A2 (Homo sapiens, UniProt P05177); assay: (§5) Inhibition of human cytochrome P450 1A2; details: human
T1 sequence (P05177 whole entry): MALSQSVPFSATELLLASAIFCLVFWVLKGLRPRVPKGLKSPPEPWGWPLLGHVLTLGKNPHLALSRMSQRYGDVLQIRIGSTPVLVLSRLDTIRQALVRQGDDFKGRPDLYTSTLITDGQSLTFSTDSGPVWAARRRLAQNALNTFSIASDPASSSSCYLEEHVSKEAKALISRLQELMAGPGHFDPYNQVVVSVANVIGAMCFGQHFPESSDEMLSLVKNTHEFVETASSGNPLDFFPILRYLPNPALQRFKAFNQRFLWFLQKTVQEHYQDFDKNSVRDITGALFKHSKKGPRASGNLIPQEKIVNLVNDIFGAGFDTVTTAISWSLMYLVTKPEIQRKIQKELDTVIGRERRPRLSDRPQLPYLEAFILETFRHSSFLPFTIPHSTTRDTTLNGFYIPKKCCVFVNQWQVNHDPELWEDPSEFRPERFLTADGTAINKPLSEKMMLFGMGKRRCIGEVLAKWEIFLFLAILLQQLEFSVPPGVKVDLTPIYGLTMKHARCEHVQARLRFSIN

[10] = Kinetic solubility in phosphate-buffered saline at pH 7.4 after 16 to 24 hrs by UV spectrophotometry
[11] = AUC in mouse blood at 50 mg/kg, ip administered as single dose; assay type: ADME, organism-based; parameters: dose 50 mg/kg, route intraperitoneal
[12] = Cmax in mouse brain at 50 mg/kg, ip administered as single dose; assay type: ADME, organism-based; parameters: dose 50 mg/kg, route intraperitoneal
[13] = system: Trypanosoma brucei brucei; assay: Antiparasitic activity against Trypanosoma brucei brucei LAB 110 EATRO infected in mouse assessed as mean survival days at 50 mg/kg/day, ip bid for 4 days administered on 1st day of infection and measured through day 40 post infection; assay type: functional; details: route intraperitoneal
[14] = Permeability across basolateral to apical side of human Caco2 cells; assay type: ADME, cell-based; details: Caco-2, read-out: permeability
[15] = Metabolic stability in human assessed as compound remaining plasma after 4 hrs; assay type: ADME, cell-free; details: read-out: Stability
[16] = AUC in mouse brain at 50 mg/kg, ip administered as single dose; assay type: ADME, organism-based; parameters: dose 50 mg/kg, route intraperitoneal
Cytochrome P450 2C19 = Cytochrome P450 2C19 (Homo sapiens, UniProt P33261); assay: as §1
Cytochrome P450 2C19, sequence (P33261 whole entry): as the sequence (P33261 whole entry) above

[17] = Metabolic stability in rat whole blood assessed as compound remaining; assay type: ADME, tissue-based
[18] = system: Trypanosoma brucei brucei; assay: Antiparasitic activity against Trypanosoma brucei brucei STIB 795 infected in mouse assessed as mean survival days at 50 mg/kg, ip qd for 4 days administered on 3rd day of infection (reference value: 6.75 days); assay type: functional; details: route intraperitoneal
[19] = Permeability of the compound after 4 hrs by PAMPA assay; assay type: ADME; details: read-out: permeability
Cytochrome P450 3A4 = Cytochrome P450 3A4 (Homo sapiens, UniProt P08684); assay: as §2
Cytochrome P450 3A4, sequence (P08684 whole entry): as the sequence (P08684 whole entry) above

[20] = Half life in mouse at 50 mg/kg, ip administered as single dose; assay type: ADME, organism-based; parameters: dose 50 mg/kg, route intraperitoneal; details: in vivo
[21] = Partition coefficient in RBCs; assay type: ADME, cell-based; details: erythrocyte
[22] = Cmax in mouse blood at 50 mg/kg, ip administered as single dose; assay type: ADME, organism-based; parameters: dose 50 mg/kg, route intraperitoneal
Cytochrome P450 2C9 = Cytochrome P450 2C9 (Homo sapiens, UniProt P11712); assay: as §3
Cytochrome P450 2C9, sequence (P11712 whole entry): as the sequence (P11712 whole entry) above

[23] = Permeability across apical to basolateral side of human Caco2 cells; assay type: ADME, cell-based; details: Caco-2, read-out: permeability
[24] = Metabolic stability in rat plasma assessed as compound remaining after 4 hrs; assay type: ADME, cell-free; details: read-out: Stability
[25] = system: Trypanosoma brucei brucei; assay: Antiparasitic activity against Trypanosoma brucei brucei LAB 110 EATRO infected in mouse assessed as mean survival days at 50 mg/kg/day, ip administered on 1st day of infection and measured through day 40 post infection; details: route intraperitoneal
in vivo = details: mouse, brain, ip, 50 mg/kg
Cytochrome P450 2D6 = Cytochrome P450 2D6 (Homo sapiens, UniProt P10635); assay: as §4
Cytochrome P450 2D6, sequence (P10635 whole entry): as the sequence (P10635 whole entry) above

Cytochrome P450 1A2 = target: T2, Cytochrome P450 1A2 (Homo sapiens, UniProt P05177); assay: as §5
T2 sequence (P05177 whole entry): T1 sequence (P05177 whole entry)

[26] = system: Trypanosoma brucei brucei; assay: Antiparasitic activity against Trypanosoma brucei brucei LAB 110 EATRO infected in mouse assessed as parasitemia cure incidence at 50 mg/kg/day, ip bid for 4 days administered on 1st day of infection and measured through day 40 post infection; assay type: functional, organism-based
Method in brief: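 Mice, groups of five, infected i.p. on day 0 with 2.5 × 10^5 parasites; dosing from day 1 at 50 mg/kg/day i.p., given either once daily for 7 days or split twice daily for 4 days. Treatment controls got pentamidine 2 mg/kg QD i.p. for 4 days. Read-out was microscopy of ≥20 fields of wet blood smears twice weekly to day 40; cure means no parasites.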

Q: What does the source list for `N=C(N)c1ccc(OCCCCCOc2ccc(C(=N)N)cc2)cc1` [PENTAMIDINE]?
A: Survival [1]: >40 days; Activity [2]: Active

Q: For `CN(C/C=C\CN)C[C@H]1O[C@@H](n2cnc3c(N)ncnc32)[C@@H](F)[C@@H]1O`, which CLint scaled [3] is on record?
A: Its CLint scaled is less than 4.2 mL/min/kg.

Q: And the CLint scaled [4]?
A: The CLint scaled was less than 4.2 mL/min/kg.

Q: And the CLint scaled [5]?
A: The CLint scaled was less than 11 mL/min/kg.

Q: And the CLint scaled [6]?
A: The CLint scaled was less than 11 mL/min/kg.

Q: What about the fraction unbound at 4 h [7] of the same compound?
A: The fraction unbound at 4 h was 0.628.

Q: What about the IC50 (CYP2C19) of the same compound?
A: Its IC50 is greater than 5 µM.

Q: And the IC50 (CYP3A4)?
A: The IC50 was greater than 5 µM.

Q: What about the fraction unbound at 4 h [8] of the same compound?
A: Its fraction unbound at 4 h is 0.678.

Q: What about the IC50 (CYP2C9) of the same compound?
A: The IC50 was greater than 5 µM.

Q: What about the IC50 [9] of the same compound?
A: Its IC50 is 0.319 µM.

Q: What about the IC50 (CYP2D6) of the same compound?
A: The IC50 was greater than 5 µM.

Q: What about the IC50 (CYP1A2) of the same compound?
A: The IC50 was greater than 5 µM.

Q: What about the solubility kinetic [10] of the same compound?
A: The solubility kinetic was greater than 47 µg/mL.

Q: Which AUC [11] does the source give for `CN(C/C=C\CN)C[C@H]1O[C@@H](n2cnc3c(N)ncnc32)[C@H](O)[C@@H]1O` here?
A: The AUC was 20700 ng·h/mL.

Q: And the CLint scaled [3]?
A: Its CLint scaled is less than 4.2 mL/min/kg.

Q: And the Cmax [12]?
A: Its Cmax is 80 ng/mL.

Q: What about the CLint scaled [4] of the same compound?
A: Its CLint scaled is less than 4.2 mL/min/kg.

Q: And the CLint scaled [5]?
A: The CLint scaled was less than 11 mL/min/kg.

Q: And the CLint scaled [6]?
A: The CLint scaled was less than 11 mL/min/kg.

Q: And the Survival [13]?
A: The Survival was greater than 40 days.

Q: And the Papp B→A [14]?
A: The Papp B→A was 2.7 ×10⁻⁶ cm/s.

Q: And the fraction unbound at 4 h [7]?
A: The fraction unbound at 4 h was 0.302.

Q: And the remaining at 4 h [15]?
A: The remaining at 4 h was 100%.

Q: And the AUC [16]?
A: Its AUC is 360 ng·h/mL.

Q: What about the IC50 (Cytochrome P450 2C19) of the same compound?
A: The IC50 was greater than 5 µM.

Q: What about the Stability [17] of the same compound?
A: Its Stability is 100%.

Q: What about the Survival [18] of the same compound?
A: The Survival was greater than 30 days.

Q: What about the Papp at 4 h [19] of the same compound?
A: The Papp at 4 h was 0.13 ×10⁻⁶ cm/s.

Q: And the IC50 (Cytochrome P450 3A4)?
A: Its IC50 is greater than 5 µM.

Q: And the half-life [20]?
A: Its half-life is 2.48 h.

Q: What about the Partition coefficient [21] of the same compound?
A: Its Partition coefficient is 0.28.

Q: What about the Cmax [22] of the same compound?
A: Its Cmax is 44800 ng/mL.

Q: And the fraction unbound at 4 h [8]?
A: Its fraction unbound at 4 h is 0.271.

Q: What about the IC50 (Cytochrome P450 2C9) of the same compound?
A: Its IC50 is greater than 5 µM.

Q: And the Papp A→B [23]?
A: The Papp A→B was 3.25 ×10⁻⁶ cm/s.

Q: What about the remaining at 4 h [24] of the same compound?
A: The remaining at 4 h was 100%.

Q: What about the Survival [25] of the same compound?
A: The Survival was greater than 40 days.

Q: What about the Kp (in vivo) of the same compound?
A: Its Kp is 1.7.

Q: And the IC50 [9]?
A: Its IC50 is 0.0014 µM.

Q: What about the IC50 (Cytochrome P450 2D6) of the same compound?
A: The IC50 was greater than 5 µM.

Q: What about the IC50 (Cytochrome P450 1A2) of the same compound?
A: The IC50 was greater than 5 µM.

Q: What about the solubility kinetic [10] of the same compound?
A: The solubility kinetic was greater than 47 µg/mL.

Q: What about the Activity [26] of the same compound?
A: The Activity was “Active”.
